Results pooled from the literature.
Each line is one published result; the experiments were not run side by side.
Sample: Caco-2

| Structure (SMILES) | concentration | time | pH | quantity | result |
| --- | --- | --- | --- | --- | --- |
| COc1ccc2c(c1)[C@]13CCCC[C@@H]1[C@H](C2)N(C)CC3 | 10 µM |  | pH 6.5 | Papp A→B | 34.9 ×10⁻⁶ cm/s |
| N=c1c2c(-c3ccccc3)c(-c3ccccc3)n(Cc3ccccc3)c2ncn1[C@H]1CC[C@H](O)CC1 | 3 µM | 2 h | pH 7.4 | Papp A→B | 0.2 ×10⁻⁶ cm/s |
| CC[C@@]1(O)C(=O)OCc2c1cc1n(c2=O)Cc2cc3ccccc3nc2-1 | 100 µM | 105 min |  | Papp A→B | 36 ×10⁻⁶ cm/s |
| C/N=c1\nc(-c2ccccc2)n(-c2ccccc2)s1 | 20 µM | 95 min |  | Papp A→B | 38.9 ×10⁻⁶ cm/s |
| COc1cc2c(c(OC)c1OC)-c1ccc(OC)c(=O)cc1[C@@H](NC(C)=O)CC2 |  |  |  | Papp A→B | 0.2 ×10⁻⁶ cm/s |
| C[C@]12C[C@@H](O)[C@H]3[C@@H](CC[C@]4(O)C[C@@H](O)C[C@@H](O)[C@]34CO)[C@@]1(O)CC[C@@H]2c1cn(Cc2ccccc2)nn1 |  | 1 h | pH 6.5 | Papp A→B | 0.19 ×10⁻⁶ cm/s |
| C[C@H]1O[C@@H](O[C@H]2[C@@H](O)C[C@H](O[C@H]3[C@@H](O)C[C@H](O[C@H]4CC[C@@]5(C)[C@H](CC[C@@H]6[C@@H]5C[C@@H](O)[C@]5(C)[C@@H](C7=CC(=O)OC7)CC[C@]65O)C4)O[C@@H]3C)O[C@@H]2C)C[C@H](O)[C@@H]1O | 10 µM | 1 h | pH 7.4 | Papp A→B | 4.28 ×10⁻⁶ cm/s |
| O=C(CCCN1CCC2(CC1)C(=O)NCN2c1ccccc1)N(CC1CCCCC1)c1ccccc1 |  |  |  | Papp B→A | 6.8 ×10⁻⁶ cm/s |
